Test results taken from ChEMBL document CHEMBL1144904, “Isoquine and related amodiaquine analogues: a new generation of improved 4-aminoquinoline antimalarials” (J Med Chem, 2003).

Legend:
Plasmodium falciparum [1] = test: In vitro antimalarial activity against chloroquine-resistant Plasmodium falciparum K1; type: functional, organism-based
How it was run: (§1)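 Parasites kept in continuous culture in human erythrocytes in RPMI 1640 with 25 mM HEPES, 32 mM NaHCO3 and 10% human serum, gassed 3% O2/4% CO2/93% N2. 48-h assay at 2% parasitemia, 0.5% haematocrit, drugs from DMSO stocks diluted in medium, triplicate. [3H]-hypoxanthine added at 24 h, further 24 h at 37 °C, scintillation counting. IC50 by probit interpolation of log dose–response.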

Plasmodium yoelii = test: […] against Plasmodium yoelii NS in peter 4-day assay; type: functional; settings: 96 h, in the assay text read “In vivo” for “In vitro”
How it was run: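 Male CD-1 mice (n = 5 per dose group) infected ip with 10^6 parasitized erythrocytes in PBS. Oral gavage dosing at time 0 (2 h post-inoculation) and on days 1, 2 and 3, at 25, 10, 3, 1, 0.3 and 0.1 mg/kg. On day 4, Giemsa-stained tail-blood films were read microscopically for parasite density, and ED50 was derived.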

Plasmodium falciparum [2] = test: In vitro antimalarial activity against Plasmodium falciparum HB; type: functional, organism-based; how it was run: as §1

Row | SMILES | IC50 (Plasmodium falciparum [1]) [nM] | ED50 (Plasmodium yoelii) [mg/kg] | IC50 (Plasmodium falciparum [2]) [nM]
1 | CCN(CC)Cc1cc(Nc2ccnc3cc(Cl)ccc23)ccc1O.Cl | 15.1 | 7.65 | –
2 | CN(C)Cc1ccc(Nc2ccnc3cc(Cl)ccc23)cc1O | 18.6 | – | 14.8
3 | CCNCc1ccc(Nc2ccnc3cc(Cl)ccc23)cc1O [DESETHYL ISOQUINE] | 32.4 | – | 16.2
4 | CCN(CC)Cc1ccc(Nc2ccnc3cc(Cl)ccc23)cc1O | – | – | 9.02
5 | Oc1cc(Nc2ccnc3cc(Cl)ccc23)ccc1CN1CCCCC1 | 20.3 | – | 9.07
6 | CCCCN(CCCC)Cc1ccc(Nc2ccnc3cc(Cl)ccc23)cc1O | 37.2 | – | 51.9
7 | CC(C)(C)NCc1ccc(Nc2ccnc3cc(Cl)ccc23)cc1O [GSK-369796] | 32.8 | – | 30
8 | Oc1cc(Nc2ccnc3cc(Cl)ccc23)ccc1CN1CCCC1 | 21.8 | – | 28.4
9 | Oc1cc(Nc2ccnc3cc(Cl)ccc23)ccc1CN1CCOCC1 | 112 | – | 97.2
10 | CCCN(CCC)Cc1ccc(Nc2ccnc3cc(Cl)ccc23)cc1O | 30.6 | – | 19.8
11 | CC(C)NCc1ccc(Nc2ccnc3cc(Cl)ccc23)cc1O | 26.2 | – | 20.2
12 | CCN(CC)Cc1ccc(Nc2ccnc3cc(Cl)ccc23)cc1O [ISOQUINE] | – | 2.65 | –
